According to publication PMC4492651 (Drug Design, Development and Therapy, 2015):
Read-outs that look alike come from different tables or passages of the source.

Experiments:
[1] = tested on: carrageenan-induced thrombosis; assay: Model of carrageenan-induced thrombosis; format: in vivo, KM mice; details: n=10; for Black tail length (cm) 24 hours / Black tail occurrence (%) 24 hours: 24 hours after carrageenan; for Black tail length (cm) 24 hours / Black tail length (cm) 48 hours: mean ± SD; for Black tail length (cm) 48 hours / Black tail occurrence (%) 48 hours: 48 hours after carrageenan
[2] = tested on: GSH-Px, SOD, NO and MDA in brain tissue; assay: Antioxidant stress activity in vivo after I/R; set-up: species or system Sprague Dawley rats; details: I/R rats; for content of SOD in comparison with the model group: 3d 10, 20 and 50 mg/kg, NBP 20 mg/kg, Eda 3.0 mg/kg
Summary of the method: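 Male Sprague Dawley rats underwent filament MCAO, 2 h occlusion then reperfusion. Test compound (10, 20, 50 mg/kg; model vehicle oil) given ip 15 min after MCAO onset. At 24 h reperfusion, under chloral hydrate, brains were rinsed in cold saline; ischemic core and penumbra were separated and stored at −70°C. After protein assay, T-SOD and GSH-Px activities, MDA and NO were measured by kits. n=10, mean ± SD, ANOVA/Newman–Keuls.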

[3] = tested on: HT22 cells; assay: H2O2-induced cytotoxicity in HT22 cells; format: cell-based, murine; details: Mus musculus, HT-22, read-out: H2O2-treated HT22 viability percentage
Summary of the method: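 Murine HT22 cells in DMEM with 10% newborn calf serum, 37°C, 5% CO2. Seeded at 20,000 cells/well and grown 24 h. Pretreated in quadruplicate with test compound (10–100 µM) for 2 h, exposed to 500 µM H2O2 for 1 h, then given fresh medium for 12 h. Viability by MTT. Four separate experiments, mean ± SD.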

[4] = tested on: transient middle cerebral artery occlusion; set-up: species or system Sprague Dawley rats; details: rat, in vivo, ip
[5] = 3 mg/kg by gavage daily for 2 days
[6] = 50 mg/kg by gavage daily for 2 days

SMILES	Black tail length (cm) 24 hours [1, 5] [cm]	Black tail occurrence (%) 24 hours [1, 5] [%]	Black tail length (cm) 48 hours [1, 5] [cm]	Black tail occurrence (%) 48 hours [1, 5] [%]	levels of GSH-Px activity vs model animals ([2]; ischemic core, 3d 50 mg/kg, Eda 3 mg/kg)	content of SOD in comparison with the model group [2]	viability at 100 µM [3] [%]	infarct size reduced by ([4]; 3 mg/kg) [%]	Black tail length (cm) 24 hours [1, 6] [cm]	Black tail occurrence (%) 24 hours [1, 6] [%]	Black tail length (cm) 48 hours [1, 6] [cm]	Black tail occurrence (%) 48 hours [1, 6] [%]	NO activity ([2]; 20 mg/kg, 24 hours postreperfusion, model 1.51) [U/mg]	infarct size reduced by ([4]; 20 mg/kg) [%]
CC1=NN(c2ccccc2)C(=O)C1 [Eda, edaravone]	4.6±1.7	70	4.5±1.8	80	significantly higher	increased	69.9	69.65	–	–	–	–	–	–
CC(=O)Oc1ccccc1C(=O)O [ASP, aspirin]	–	–	–	–	–	–	–	–	1.5±0.5	30	2.4±0.6	40	–	–
CCCCC1OC(=O)c2ccccc21 (centres unmarked) [NBP, 3-n-butylphthalide]	–	–	–	–	–	increased	71.5	–	3.1±0.3	30	3.5±0.5	50	0.92	26.19
